From publication PMC4883117 (Fitoterapia, 2015)
Several values for one entry are separate records, joined by “and”; a condition that tells them apart may be missing. Identical values can stand only once. Like-named read-outs stand apart in the source and are kept apart here.

What was measured:
[1] = system: Trypanosoma brucei brucei; test: In vitro antitrypanosomal Alamar Blue assay on T. brucei trypomastigote cultures; type: cell-based; conditions: for Antitrypanosomal activity IC50 / Antitrypanosomal activity IC90: T. b. brucei, 37 °C, mean ± S.D. of duplicate observations, tested range 0.4–10 μg/mL; for IC50 / IC90: Trypanosoma brucei; for IC50: read-out: Antitrypanosomal activity IC50; for IC90: read-out: Antitrypanosomal activity IC90
How it was run: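 T. b. brucei trypomastigotes seeded at 2 × 10^6 cell/mL and exposed to test compound at three concentrations (40–1.6 or […]). Incubated 72 h at 37 °C, then parasite growth read by Alamar Blue. IC50 and IC90 were fitted from dose–response curves and given as mean ± S.D. of duplicate observations. Difluoromethylornithine served as positive control.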

THP1 cells = test: Cytotoxicity against THP1 cell cultures; type: cell-based, human
[2] = Cytotoxicity against THP1 cell cultures; type: cell-based, human; conditions: human, THP1 cells
μ-opioid receptors = μ-opioid receptors (Homo sapiens, UniProt P35372); test: Opioid receptor radioligand binding assay; conditions: for Ki: read-out: μ-opioid receptor Ki; for IC50: read-out: μ-opioid receptor binding IC50
Chain of μ-opioid receptors (P35372 whole entry): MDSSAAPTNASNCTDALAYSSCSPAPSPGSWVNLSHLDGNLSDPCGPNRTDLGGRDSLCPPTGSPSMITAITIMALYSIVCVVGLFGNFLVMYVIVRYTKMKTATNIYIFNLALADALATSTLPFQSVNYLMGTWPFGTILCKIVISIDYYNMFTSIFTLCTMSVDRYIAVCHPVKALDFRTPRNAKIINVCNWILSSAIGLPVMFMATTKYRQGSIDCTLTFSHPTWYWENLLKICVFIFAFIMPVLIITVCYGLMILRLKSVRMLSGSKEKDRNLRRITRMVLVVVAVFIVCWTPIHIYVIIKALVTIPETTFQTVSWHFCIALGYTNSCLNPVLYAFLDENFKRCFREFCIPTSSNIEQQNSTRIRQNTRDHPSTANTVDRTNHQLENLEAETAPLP

Which “Antitrypanosomal activity IC50” value ([1]; 72 h) does the source give for “2α-Hydroxyheinsiagenin A 3-O-[α-L-rhamnopyranosyl-(1→2)-β-D-glucopyranosyl-(1→2)]-β-D-glucopyranoside [Compound 3]” here?
Its value is 2.75 µg/mL.

What about the “Antitrypanosomal activity IC90” value ([1]; 72 h) of the same compound?
The value was 3.53 µg/mL.

What about the “THP1 cell toxicity IC50” value (THP1 cells) of the same compound?
The value was >10 µg/mL.

With “2α-Hydroxyheinsiagenin A 3-O-[β-D-glucopyranosyl-(1→2)]-[β-D-glucopyranosyl]-(1→4)]-β-D-glucopyranoside [Compound 4]” as the compound, how does the “Antitrypanosomal activity IC50” value ([1]; 72 h) read?
Its value is 3.04 µg/mL.

And the “Antitrypanosomal activity IC90” value ([1]; 72 h)?
Its value is 4.64 µg/mL.

And the “THP1 cell toxicity IC50” value (THP1 cells)?
The value was >10 µg/mL.

With `C/C(=C\C=C\[C@@H](C)[C@H]1CC[C@@]2(C)C3=C(CC[C@]12CO)[C@@]1(C)CC[C@H](O[C@@H]2O[C@H](CO)[C@@H](O[C@@H]4O[C@H](CO)[C@@H](O)[C@H](O)[C@H]4O)[C@H](O)[C@H]2O[C@@H]2O[C@H](CO)[C@@H](O)[C@H](O)[C@H]2O[C@@H]2O[C@@H](C)[C@H](O)[C@@H](O)[C@H]2O)C(C)(C)[C@@H]1CC3)C(=O)N[C@@H]1C(=O)O[C@H](C)[C@@H]1C` [Compound 5, N-(2S, 3R, 4R-3-methyl-4-pentanolid-2-yl)-18-hydroxylanosta-8 (9), 22E, 24E-trien-27-amide-3-O-[α-L-rhamnopyranosyl-(1→2)-O-β-D-glucopyranosyl-(1→2)]-[β-D-glucopyranosyl-(1→4)]-β-D-glucopyranoside] as the compound, how does the “Antitrypanosomal activity IC50” value ([1]; 72 h) read?
The value was >10 µg/mL.

And the “Antitrypanosomal activity IC90” value ([1]; 72 h)?
The value was >10 µg/mL.

And the “antitrypanosomal activity (in words)” value ([1]; tested concentrations range 0.32–8.23 μM)?
Its value is “no antitrypanosomal activity”.

And the “THP1 cell toxicity IC50” value (THP1 cells)?
Its value is >10 µg/mL.

With `NCCCC(N)(C(=O)O)C(F)F` (stereo not drawn) [DFMO, difluoromethylornithine, reference compound] as the compound, how does the IC50 ([1]; 72 h) read?
Its IC50 is 2.38 µg/mL.

What about the IC90 ([1]; 72 h) of the same compound?
Its IC90 is 5.28 µg/mL.

And the IC50 [1]?
Its IC50 is 13.1 µM.

What about the IC90 [1] of the same compound?
Its IC90 is 29 µM.

What about the IC50 [2] of the same compound?
The IC50 was > 10 µg/mL.

With “Heinsiagenin A 3-O-[α-L-rhamnopyranosyl-(1→2)-β-D-glucopyranosyl-(1→2)]-[β-D-glucopyranosyl-(1→4)]-β-D-glucopyranoside [Compound 2]” as the compound, how does the “Antitrypanosomal activity IC50” value ([1]; 72 h) read?
The value was 3.08 µg/mL.

And the “Antitrypanosomal activity IC90” value ([1]; 72 h)?
Its value is 4.27 µg/mL.

And the “THP1 cell toxicity IC50” value (THP1 cells)?
The value was >10 µg/mL.

And the “radio ligand displacement in μ-opioid receptor binding assay” value (μ-opioid receptors)?
Its value is 61.0%.

What about the Ki (μ-opioid receptors) of the same compound?
Its Ki is 0.872 µM and 0.87 µM.

What about the IC50 (μ-opioid receptors) of the same compound?
Its IC50 is 1.74 µM.

What does the source list for “Heinsiagenin A 3-O-[α-L-rhamnopyranosyl-(1→2)-β-D-glucopyranosyl-(1→2)]-β-D-glucopyranoside [Compound 1]”?
Antitrypanosomal activity IC50 ([1]; 72 h): 9.13 µg/mL; Antitrypanosomal activity IC90 ([1]; 72 h): 11.05 µg/mL; THP1 cell toxicity IC50 (THP1 cells): >10 µg/mL; radio ligand displacement in μ-opioid receptor binding assay (μ-opioid receptors): 65.9%; Ki (μ-opioid receptors): 9.94 µM; IC50 (μ-opioid receptors): 19.9 µM
